Publication PMC4437580 (Bioorganic & medicinal chemistry letters, 2014)

Assays:
untagged Asf1 = untagged Asf1 (Homo sapiens, UniProt Q9Y294); test: ALPHA binding studies with Asf1; settings: two different versions of ALPHA; data not shown
MDA-MB-231 cells = test: Cell viability, trypan blue exclusion; type: cell-based; settings: drug 24 μM, 24-hour treatment
Method in brief: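 MDA-MB-231 cells grown to 80% confluence, harvested, seeded at 1.5 × 10^5 cells/mL and left overnight. Medium replaced with FBS-free medium containing test compound at 24 μM. FBS added after 1 h, then a further 24 h exposure. Cell density counted by trypan blue exclusion. Viability (%) = treated density / DMSO-only control density × 100.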

Asf1-H3/H4 = Asf1-H3/H4 (Homo sapiens, UniProt Q9Y294); test: Asf1-H3/H4 binding inhibition
Sequence of Asf1-H3/H4 (Q9Y294 1-155): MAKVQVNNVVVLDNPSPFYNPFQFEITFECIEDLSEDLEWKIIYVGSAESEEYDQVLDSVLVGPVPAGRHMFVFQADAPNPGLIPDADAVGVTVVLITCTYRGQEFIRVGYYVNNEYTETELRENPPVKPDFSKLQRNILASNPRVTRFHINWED

Sequence of untagged Asf1 (Q9Y294 1-155): as above

Row | SMILES | Asf1-H3/H4 binding potency/activity, in words (Asf1-H3/H4) | further results
1 | COc1ccc(-c2cc([C@@H](O)[C@@H]3CCCCN3)c3ccccc3n2)cc1.Cl [Compound 1] |  | Binding to untagged Asf1, in words (untagged Asf1): not to bind; Cell viability (cytotoxicity), in words (MDA-MB-231 cells): potently inhibit cell viability
2 | COc1cc(/C=N/NC(=O)c2ccc(NC(C)=O)cc2)cc(Br)c1O [Compound 18] | significant loss of potency | 
3 | COc1cc(/C=N/NC(=O)C2CCNCC2)cc(Br)c1O [Compound 25] | ineffective | 
4 | COc1cc(/C=N/NC(=O)C2CCOCC2)cc(Br)c1O [Compound 26] | ineffective | 
5 | COc1cc(/C=N/NC(=O)c2ccc(NC(=O)c3ccccc3)c(COCCN(C)C)c2)cc(Br)c1O [Compound 33] | did not improve potency | 
6 | O=C(N/N=C/c1cc(Br)ccc1O)c1ccncc1 [Compound 47] | significant boost in potency | Assay interference (metal scavenging) (Asf1-H3/H4; upon further analysis): false positive results
7 | COc1cc(/C=N/N(C)C(=O)c2ccc(NC(=O)c3ccccc3)cc2)cc(Br)c1O [Compound 52] | tolerated | 
